Experiments:
[1] = target: Estrogen receptor (Bos taurus) (UniProt Q9XSB5+P49884); assay: Relative binding affinity for the calf uterine estrogen receptor measured as the ratio of molar concentration of 17-beta-estradiol (E2) and inhibitor required to decrease the amount of bound [3H]E2 by 50%; assay type: protein assay
How it was run: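 Competitive binding in calf uterine cytosol with 5×10^-9 M [3H]estradiol, 18 h at 4 °C, Tris/EDTA buffer (0.01 M, pH 7.5). Unbound ligand was removed with dextran-coated charcoal (90 min, 4 °C) and supernatant radioactivity counted. Six competitor concentrations gave 10–90% bound. From semilog plots, RBA = ratio of molar concentrations of estradiol to compound giving 50% decrease in binding, ×100.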

[2] = organism: Rattus norvegicus; assay: Percent progressive DMBA-induced mammary carcinoma tumors in rats at 1.8 mg dose; assay type: functional
How it was run: (§1)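 Female Sprague-Dawley rats, 50 days old, given a single 20 mg DMBA dose in 1 mL olive oil by gavage. Rats were palpated twice weekly from day 30, and those without tumors by day 70 were discarded. Rats were randomized once tumor area exceeded 140 mm². Drug dose was per kg in olive oil (1 mL/kg) sc, single dose Mon–Thu and double dose Fri. Tumor area (caliper, two perpendicular axes) and body weight were measured twice weekly.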

[3] = organism: Rattus norvegicus; assay: Number of DMBA-induced mammary carcinoma tumors in rats at 1.8 mg dose; assay type: functional
How it was run: (§2)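 DMBA-induced tumors in Sprague-Dawley rats, entered when tumor area exceeded 140 mm². Dose per kg was given sc in olive oil, daily Monday to Thursday with a double dose Friday. Tumors were measured by calipers twice weekly. Tumor number was counted at the start of the test. Complete remission meant the tumor was no longer palpable. Partial remission meant reduction to ≤50% of initial size. New tumor appearance was recorded.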

[4] = target: T1, Estrogen receptor (Mus musculus) (UniProt O08537+P19785); assay: Percentage inhibition of uterotrophic activity at 5 ug dose; assay type: functional
How it was run: (§3)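 Antiuterotrophic test in immature 19-day-old female NMRI mice (n=10), dosed sc on 3 consecutive days with 0.4 µg estrone per animal per day plus compound in olive oil. Uterine dry weight/body weight ×100 was read 24 h after the last dose. Inhibition % = 100 − [(E_S,T − E_V)/(E_S − E_V)]×100.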

[5] = target: T1, Estrogen receptor (Mus musculus); assay: Uterotrophic activity in mice as uterus dry weight (mg)/body weight (g) *100 at 0.2 ug dose; assay type: functional, tissue-based
How it was run: (§4)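 Immature 19-day-old female NMRI mice, groups of 10. Compound dose per animal in olive oil (50 µL) sc on 3 consecutive days. Mice were killed 24 h after the last injection. Uteri were Bouin-fixed 20 h, cleaned, washed with alcoholic LiCl, and dried at 100 °C for 24 h. Effect = uterine dry weight (mg)/body weight (g) ×100; mean ± SD.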

[6] = target: T1, Estrogen receptor (Mus musculus); assay: Percentage inhibition of uterotrophic activity at 125 ug dose; assay type: functional; how it was run: as §3
[7] = target: T1, Estrogen receptor (Mus musculus); assay: Uterotrophic activity in mice as uterus dry weight (mg)/body weight (g) *100 at 5 ug dose; assay type: functional, tissue-based; how it was run: as §4
[8] = target: T1, Estrogen receptor (Mus musculus); assay: Uterotrophic activity in mice as uterus dry weight (mg)/body weight (g) *100 at 25 ug dose; assay type: functional, tissue-based; how it was run: as §4
[9] = organism: Rattus norvegicus; assay: (§5) Change in DMBA-induced mammary carcinoma tumor area in rats at 1.8 mg dose; assay type: functional
How it was run: (§6)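 Female Sprague-Dawley rats got one 20 mg DMBA dose by gavage at 50 days old and were palpated twice weekly from day 30. Rats were randomized once tumor area exceeded 140 mm². Dose (per kg) was given sc in olive oil, once daily Monday to Thursday and doubled on Friday. Tumor area was taken from caliper measurements of two perpendicular axes, twice weekly. Change per animal is given as median % and range.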

[10] = target: T1, Estrogen receptor (Mus musculus); assay: Anti-uterotrophic activity in mice as uterus dry weight (mg)/body weight (g) *100 at 1 ug dose; assay type: functional, tissue-based
How it was run: (§7)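 Immature female NMRI mice, 19 days old, groups of 10, given sc injections on 3 consecutive days. Each injection held 0.4 μg estrone plus the indole dose per animal, in olive oil (50 μL). Killed 24 h after the last injection. Uteri were fixed in Bouin solution, washed, and dried 24 h at 100 °C. Read-out was uterine dry weight (mg)/body weight (g) × 100, mean ± SD.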

[11] = organism: Rattus norvegicus; assay: Percent unchanged DMBA-induced mammary carcinoma tumors in rats at 1.8 mg dose; assay type: functional; how it was run: as §1
[12] = target: T1, Estrogen receptor (Mus musculus); assay: Percentage inhibition of uterotrophic activity at 25 ug dose; assay type: functional; how it was run: as §3
[13] = organism: Rattus norvegicus; assay: as §5; assay type: functional; how it was run: as §6; remark: listed apart in the source
[14] = organism: Rattus norvegicus; assay: Partial remission (%) of DMBA-induced mammary carcinoma tumors in rats at 1.8 mg dose; assay type: functional; how it was run: as §2
[15] = organism: Rattus norvegicus; assay: Change in DMBA-induced mammary carcinoma tumor area in rats at 1.8 mg dose; 47-510; assay type: functional; how it was run: as §6
[16] = target: T1, Estrogen receptor (Mus musculus); assay: Anti-uterotrophic activity in mice as uterus dry weight (mg)/body weight (g) *100 at 25 ug dose; assay type: functional, tissue-based; how it was run: as §7
[17] = target: T1, Estrogen receptor (Mus musculus); assay: Anti-uterotrophic activity in mice as uterus dry weight (mg)/body weight (g) *100 at 5 ug dose; assay type: functional, tissue-based; how it was run: as §7
[18] = organism: Rattus norvegicus; assay: Change in body weight of DMBA-induced mammary carcinoma tumor bearing rats at 1.8 mg dose; assay type: functional
How it was run: (§8)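 DMBA-induced tumor-bearing Sprague-Dawley rats (20 mg DMBA by gavage at 50 days old), randomized when tumor area exceeded 140 mm². Dose per kg was given sc in olive oil, single dose daily Monday to Thursday, double dose Friday. Body weight was measured twice weekly. Read-out was % change in body weight.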

[19] = target: T1, Estrogen receptor (Mus musculus); assay: Anti-uterotrophic activity in mice as uterus dry weight (mg)/body weight (g) *100 at 125 ug dose; assay type: functional, tissue-based; how it was run: as §7
[20] = target: T1, Estrogen receptor (Mus musculus); assay: Percentage inhibition of uterotrophic activity at 1 ug dose; assay type: functional; how it was run: as §3
[21] = target: T1, Estrogen receptor (Mus musculus); assay: Uterotrophic activity in mice as uterus dry weight (mg)/body weight (g) *100 at 1 ug dose; assay type: functional, tissue-based; how it was run: as §4
[22] = organism: Rattus norvegicus; assay: Formation of new DMBA-induced mammary carcinoma tumors in rats at 1.8 mg dose; assay type: functional; how it was run: as §2
[23] = target: T1, Estrogen receptor (Mus musculus); assay: Uterotrophic activity in mice as uterus dry weight (mg)/body weight (g) *100 at 125 ug dose; assay type: functional, tissue-based; how it was run: as §4
[24] = organism: Rattus norvegicus; assay: Formation of new DMBA-induced mammary carcinoma tumors in rats at 2 mg dose; assay type: functional; how it was run: as §2
[25] = organism: Rattus norvegicus; assay: Change in DMBA-induced mammary carcinoma tumor area in rats at 2 mg dose; -100-231; assay type: functional; how it was run: as §6
[26] = organism: Rattus norvegicus; assay: Percent progressive DMBA-induced mammary carcinoma tumors in rats at 2 mg dose; assay type: functional; how it was run: as §1
[27] = organism: Rattus norvegicus; assay: Change in DMBA-induced mammary carcinoma tumor area in rats at 2 mg dose; assay type: functional; how it was run: as §6
[28] = organism: Rattus norvegicus; assay: Partial remission (%) of DMBA-induced mammary carcinoma tumors in rats; assay type: functional; how it was run: as §2
[29] = organism: Rattus norvegicus; assay: Change in body weight of DMBA-induced mammary carcinoma tumor bearing rats at 2 mg dose; assay type: functional; how it was run: as §8
[30] = organism: Rattus norvegicus; assay: Percent unchanged DMBA-induced mammary carcinoma tumors in rats at 2 mg dose; assay type: functional; how it was run: as §1
[31] = organism: Rattus norvegicus; assay: Complete remission (%) of DMBA-induced mammary carcinoma tumors in rats at 2 mg dose; assay type: functional; how it was run: as §2
[32] = organism: Rattus norvegicus; assay: Number of DMBA-induced mammary carcinoma tumors in rats at 2 mg dose; assay type: functional; how it was run: as §2

T1 sequence (O08537 whole entry, looked up): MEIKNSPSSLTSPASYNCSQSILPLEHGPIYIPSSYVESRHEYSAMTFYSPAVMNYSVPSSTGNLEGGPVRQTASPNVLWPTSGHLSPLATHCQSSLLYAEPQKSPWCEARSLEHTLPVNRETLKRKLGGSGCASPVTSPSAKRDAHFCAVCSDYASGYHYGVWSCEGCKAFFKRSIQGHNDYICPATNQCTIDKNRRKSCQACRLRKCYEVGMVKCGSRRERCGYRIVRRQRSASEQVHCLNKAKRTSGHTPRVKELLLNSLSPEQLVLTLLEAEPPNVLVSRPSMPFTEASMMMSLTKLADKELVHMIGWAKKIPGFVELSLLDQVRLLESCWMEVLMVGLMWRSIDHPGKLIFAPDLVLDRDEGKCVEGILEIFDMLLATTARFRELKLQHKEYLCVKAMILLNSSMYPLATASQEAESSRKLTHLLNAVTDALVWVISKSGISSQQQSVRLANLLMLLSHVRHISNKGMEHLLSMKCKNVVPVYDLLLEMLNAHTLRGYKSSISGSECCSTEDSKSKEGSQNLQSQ
T1 sequence (P19785 whole entry, looked up): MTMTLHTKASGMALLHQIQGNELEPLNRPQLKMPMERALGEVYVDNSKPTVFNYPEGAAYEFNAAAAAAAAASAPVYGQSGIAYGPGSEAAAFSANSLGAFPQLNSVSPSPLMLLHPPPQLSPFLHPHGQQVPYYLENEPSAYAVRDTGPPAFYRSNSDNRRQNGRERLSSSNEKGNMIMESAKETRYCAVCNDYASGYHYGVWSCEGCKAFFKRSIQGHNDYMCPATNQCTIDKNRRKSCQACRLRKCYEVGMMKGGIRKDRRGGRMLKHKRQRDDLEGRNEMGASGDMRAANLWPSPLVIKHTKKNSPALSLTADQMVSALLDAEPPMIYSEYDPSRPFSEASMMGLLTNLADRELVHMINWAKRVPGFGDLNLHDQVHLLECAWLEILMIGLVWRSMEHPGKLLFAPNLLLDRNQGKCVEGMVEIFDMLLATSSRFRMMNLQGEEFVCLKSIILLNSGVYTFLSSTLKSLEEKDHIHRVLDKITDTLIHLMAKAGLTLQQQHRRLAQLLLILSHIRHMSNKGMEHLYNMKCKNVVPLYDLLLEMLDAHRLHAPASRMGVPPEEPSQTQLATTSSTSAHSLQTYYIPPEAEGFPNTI

CCc1c(-c2ccc(O)cc2)n(CC)c2ccc(O)cc12
RBA [1]: 23

CCCn1c(-c2cccc(O)c2)c(C)c2cc(O)ccc21
RBA [1]: 7.4

CCCn1c(-c2ccc(OC(C)=O)cc2)c(C)c2cc(OC(C)=O)ccc21
Progressed tumors [2]: 55%
No. of tumors [3]: 34
inhibition [4]: 37%
Uterotrophic effect [5]: 16.7
inhibition [6]: 67%
Uterotrophic effect [7]: 23
Uterotrophic effect [8]: 28.5
Change of tumor area [9]: 198%
Anti-uterotrophic effect [10]: 45.2
Static tumors [11]: 30%
inhibition [12]: 66%
Change of tumor area [13]: 198%
Partial remission [14]: 8%
Change of tumor area [15]: 47%
Anti-uterotrophic effect [16]: 29.8
Anti-uterotrophic effect [17]: 40.3
Change of body weight [18]: 2%
Anti-uterotrophic effect [19]: 29.3
inhibition [20]: 24%
Uterotrophic effect [21]: 21.7
New tumors [22]: 27

CCCn1c(-c2ccc(O)cc2)c(CC)c2ccc(O)cc21
RBA [1]: 19

CCn1c(-c2ccc(O)cc2)cc2ccc(O)cc21
RBA [1]: 16

Cc1c(-c2ccc(O)cc2)[nH]c2ccc(O)cc12
RBA [1]: 0.06

CCn1c(-c2cccc(O)c2)cc2ccc(O)cc21
RBA [1]: 1.7

CC(=O)Oc1ccc(-c2c(C)c3ccc(OC(C)=O)cc3n2C)cc1
inhibition [4]: 7%
Uterotrophic effect [5]: 18.2
inhibition [6]: 33%
Uterotrophic effect [7]: 21.4
Uterotrophic effect [8]: 24.2
Anti-uterotrophic effect [10]: 32.3
inhibition [12]: 23%
Anti-uterotrophic effect [16]: 34.3
Anti-uterotrophic effect [17]: 38.2
Anti-uterotrophic effect [19]: 31.7
inhibition [20]: 31%
Uterotrophic effect [21]: 18.6

Oc1ccc(-c2cc3cc(O)ccc3[nH]2)cc1
RBA [1]: 0.01

CCc1c(-c2ccc(O)cc2)[nH]c2cc(O)ccc12
RBA [1]: 0.13

CCc1c(-c2ccc(OC(C)=O)cc2)n(CC)c2ccc(OC(C)=O)cc12
Uterotrophic effect [23]: 40.2
Uterotrophic effect [7]: 39.1
Uterotrophic effect [8]: 42.4
Uterotrophic effect [21]: 29.5

CCc1c(-c2ccc(OC(C)=O)cc2)n(CC)c2cc(OC(C)=O)ccc12
Uterotrophic effect [5]: 25.5
New tumors [24]: 3
Uterotrophic effect [23]: 44.7
Change of tumor area [25]: -100%
Progressed tumors [26]: 8%
Uterotrophic effect [7]: 45.6
Uterotrophic effect [8]: 46.4
Change of tumor area [27]: -95%
Partial remission [28]: 13%
Change of body weight [29]: -13%
Static tumors [30]: 5%
Uterotrophic effect [21]: 36.2
Complete remission [31]: 74%
No. of tumors [32]: 36

CCCCCn1c(-c2ccc(O)cc2)c(C)c2cc(O)ccc21
RBA [1]: 2.3

Cc1c(-c2ccc(O)cc2)n(C(C)C)c2cc(O)ccc12
RBA [1]: 13

Cc1c(-c2cccc(O)c2)n(C)c2cc(O)ccc12
RBA [1]: 0.55

CCc1c(-c2ccc(O)cc2)n(CC)c2cc(O)ccc12
RBA [1]: 21

CCn1c(-c2cccc(O)c2)c(C)c2cc(O)ccc21
RBA [1]: 2.2

CCCCn1c(-c2ccc(O)cc2)c(C)c2cc(O)ccc21
RBA [1]: 4.6

Cc1c(-c2ccc(O)cc2)n(C)c2cc(O)ccc12
RBA [1]: 10

CCn1c(-c2ccc(O)cc2)cc2cc(O)ccc21
RBA [1]: 5.8

CCn1c(-c2cccc(O)c2)cc2cc(O)ccc21
RBA [1]: 1.7

Source: ChEMBL document CHEMBL1122517, “2-Phenylindoles. Relationship between structure, estrogen receptor affinity, and mammary tumor inhibiting activity in the rat” (1984)
